Assays:
[1] = target: T1, ct-AChBP (Capitella teleta acetylcholine-binding protein) (Capitella teleta, UniProt I6L8L2); assay: STD NMR displacement titration with acetylcholine as reporter ligand
T1 sequence (I6L8L2 1-224): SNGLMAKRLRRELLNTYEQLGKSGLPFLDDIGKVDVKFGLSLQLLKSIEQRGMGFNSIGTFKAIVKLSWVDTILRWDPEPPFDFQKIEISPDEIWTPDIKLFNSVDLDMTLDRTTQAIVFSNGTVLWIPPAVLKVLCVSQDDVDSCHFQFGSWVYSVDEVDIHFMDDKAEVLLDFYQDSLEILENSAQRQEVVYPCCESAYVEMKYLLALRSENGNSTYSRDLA

[2] = target: T1, ct-AChBP (Capitella teleta acetylcholine-binding protein); assay: 1H NMR direct titration
[3] = target: T1, ct-AChBP (Capitella teleta acetylcholine-binding protein); assay: STD NMR displacement titration with choline as reporter ligand
In short: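 C-terminally V5/His-tagged ct-AChBP, stably expressed in HEK293-f cells, purified from medium by cobalt affinity then Superdex 200. 5 μM protein with 100 μM choline in 25 mM phosphate pH 7.0, 100% D2O, titrated with test compound; 16K scans; choline CH2 STD peaks tracked. KD fitted by competition equation using choline KD from shift/line-width titration; standard errors from asymptotic covariance matrix.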

[4] = target: Capitella teleta acetylcholine-binding protein (Capitella teleta); assay: NMR titration

CN1CCC[C@H]1c1cccnc1 [Nic, nicotine]
Kd [1]: 0.209 ± 0.051 µM

C[N+](C)(C)CCO [Ch, choline]
Kd [2]: 163 ± 37 µM

CC(=O)OCC[N+](C)(C)C [ACh, acetylcholine]
Kd [3]: 28.7 ± 1.7 µM

α-bungarotoxin (from UniProt P60615 22-95) (natural protein)
Kd [4]: 0.11 µM

From article PMC4780051 (Biochemistry, 2010)
